Blank lines part the entries; values can stand above or below the compound they belong to. Activity calls are given as the source filed them. The rule behind the calls is not given here.
Experiments:
[1] = target: T1, Protein cereblon/Indoleamine 2,3-dioxygenase 1 (Homo sapiens, UniProt P14902+Q96SW2); assay: (§1) PROTAC activity at CRBN/N-terminal HiBiT-tagged IDO1 (unknown origin) transfected in human U87 cells assessed as induction of IDO1 degradation pretreated with IFN-gamma for 24 hrs followed by compound addition and measured after 24 hrs by Nano-Glo HiBiT assay; format: cell-based
How it was run: (§2)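 U87 cells carrying HiBiT knocked in by CRISPR/Cas9 at the IDO1 N-terminus, treated for 24 h. Degradation read as loss of luminescence. DC50 fitted from the lowest concentration up to maximal degradation, excluding hook-effect points; triplicate mean ± SD.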
Target sequence in this assay (P14902 whole entry): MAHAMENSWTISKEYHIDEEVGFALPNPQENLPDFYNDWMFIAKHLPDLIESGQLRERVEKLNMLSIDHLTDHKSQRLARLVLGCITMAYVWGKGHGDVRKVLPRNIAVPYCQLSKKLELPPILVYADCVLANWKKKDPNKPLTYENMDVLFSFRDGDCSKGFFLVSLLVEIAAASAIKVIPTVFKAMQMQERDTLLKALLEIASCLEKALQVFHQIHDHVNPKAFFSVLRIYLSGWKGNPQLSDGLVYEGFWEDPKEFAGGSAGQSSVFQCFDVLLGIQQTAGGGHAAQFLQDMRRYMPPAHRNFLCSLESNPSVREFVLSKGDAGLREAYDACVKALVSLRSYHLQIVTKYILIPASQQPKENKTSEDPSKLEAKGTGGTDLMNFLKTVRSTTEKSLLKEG
Target sequence in this assay (Q96SW2 whole entry): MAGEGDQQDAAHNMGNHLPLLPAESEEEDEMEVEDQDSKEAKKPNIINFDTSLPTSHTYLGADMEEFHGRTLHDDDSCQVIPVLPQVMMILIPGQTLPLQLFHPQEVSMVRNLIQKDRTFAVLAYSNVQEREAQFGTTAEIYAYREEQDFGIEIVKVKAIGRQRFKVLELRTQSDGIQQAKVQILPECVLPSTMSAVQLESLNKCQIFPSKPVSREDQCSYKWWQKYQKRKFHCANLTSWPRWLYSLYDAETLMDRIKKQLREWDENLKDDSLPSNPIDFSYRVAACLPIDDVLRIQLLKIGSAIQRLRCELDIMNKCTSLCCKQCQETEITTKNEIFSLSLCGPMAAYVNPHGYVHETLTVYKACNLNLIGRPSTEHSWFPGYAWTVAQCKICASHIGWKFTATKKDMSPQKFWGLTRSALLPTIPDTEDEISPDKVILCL

[2] = target: T1, Protein cereblon/Indoleamine 2,3-dioxygenase 1; assay: PROTAC activity at CRBN/IDO1 in human U87 cells assessed as induction of IDO1 degradation by measuring remaining activity at 10 uM pretreated with IFN-gamma for 24 hrs followed by compound addition and measured after 24 hrs by Western blotting analysis (reference value: 100%); format: cell-based
How it was run: (§3)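 U87 cells given an extended dose range of PROTAC for 24 h, then Western blot for IDO1. IFNγ-induced IDO1 levels normalised to untreated samples. n = 3 independent experiments; mean ± SEM.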
Target sequence in this assay (P14902 whole entry, looked up): as the sequence (P14902 whole entry) above
Target sequence in this assay (Q96SW2 whole entry, looked up): as the sequence (Q96SW2 whole entry) above

Kelly [3] = assay: Downregulation of CDK8 protein level in human Kelly cells at 1 uM incubated for 24 hrs by proteomics analysis; format: functional, cell-based
[4] = target: Indoleamine 2,3-dioxygenase 1 (Homo sapiens) (UniProt P14902); assay: Binding affinity to 6His-tagged recombinant IDO1 (unknown origin) assessed as binary complex formation by measuring half life by Biolayer Interferometry assay
[5] = target: T1, Protein cereblon/Indoleamine 2,3-dioxygenase 1; assay: PROTAC activity at CRBN/IDO1 in human U87 cells assessed as induction of IDO1 degradation by measuring remaining activity at 0.1 uM pretreated with IFN-gamma for 24 hrs followed by compound addition and measured after 24 hrs by Western blotting analysis (reference value: 100%); format: cell-based; how it was run: as §3
Target sequence in this assay (P14902 whole entry, looked up): as the sequence (P14902 whole entry) above
Target sequence in this assay (Q96SW2 whole entry, looked up): as the sequence (Q96SW2 whole entry) above

Kelly [6] = assay: Downregulation of ADO protein level in human Kelly cells at 1 uM incubated for 24 hrs by proteomics analysis; format: functional, cell-based
[7] = target: T1, Protein cereblon/Indoleamine 2,3-dioxygenase 1; assay: Binding affinity to CRBN/6His-tagged recombinant IDO1 (unknown origin) assessed as ternary complex formation by measuring half life by Biolayer Interferometry assay; format: protein assay
Target sequence in this assay (P14902 whole entry, looked up): as the sequence (P14902 whole entry) above
Target sequence in this assay (Q96SW2 whole entry, looked up): as the sequence (Q96SW2 whole entry) above

[8] = target: T1, Protein cereblon/Indoleamine 2,3-dioxygenase 1; assay: PROTAC activity at CRBN/IDO1 in human U87 cells assessed as induction of IDO1 degradation by measuring remaining activity at 0.001 uM pretreated with IFN-gamma for 24 hrs followed by compound addition and measured after 24 hrs by Western blotting analysis (reference value: 100%); format: cell-based; how it was run: as §3
Target sequence in this assay (P14902 whole entry, looked up): as the sequence (P14902 whole entry) above
Target sequence in this assay (Q96SW2 whole entry, looked up): as the sequence (Q96SW2 whole entry) above

[9] = target: T1, Protein cereblon/Indoleamine 2,3-dioxygenase 1; assay: PROTAC activity at CRBN/IDO1 in human U87 cells assessed as induction of IDO1 degradation by measuring remaining activity at 3 uM pretreated with IFN-gamma for 24 hrs followed by compound addition and measured after 24 hrs by Western blotting analysis (reference value: 100%); format: cell-based; how it was run: as §3
Target sequence in this assay (P14902 whole entry, looked up): as the sequence (P14902 whole entry) above
Target sequence in this assay (Q96SW2 whole entry, looked up): as the sequence (Q96SW2 whole entry) above

[10] = target: T1, Protein cereblon/Indoleamine 2,3-dioxygenase 1; assay: PROTAC activity at CRBN/IDO1 in human U87 cells assessed as induction of IDO1 degradation by measuring remaining activity at 0.01 uM pretreated with IFN-gamma for 24 hrs followed by compound addition and measured after 24 hrs by Western blotting analysis (reference value: 100%); format: cell-based; how it was run: as §3
Target sequence in this assay (P14902 whole entry, looked up): as the sequence (P14902 whole entry) above
Target sequence in this assay (Q96SW2 whole entry, looked up): as the sequence (Q96SW2 whole entry) above

[11] = target: T1, Protein cereblon/Indoleamine 2,3-dioxygenase 1; assay: PROTAC activity at CRBN/IDO1 in human U87 cells assessed as induction of IDO1 degradation by measuring remaining activity at 0.003 uM incubated for 24 hrs by Western blotting analysis (reference value: 100%); format: cell-based
[12] = target: T1, Protein cereblon/Indoleamine 2,3-dioxygenase 1; assay: PROTAC activity at CRBN/IDO1 in human U87 cells assessed as induction of IDO1 degradation by measuring maximum efficacy at 300 nM pretreated with IFN-gamma for 24 hrs followed by compound addition and measured after 24 hrs by Western blotting analysis relative to control; format: cell-based
How it was run: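 IDO1 in U87 cells induced with 50 ng/mL human IFN-γ, then compound given across an extended dose range for 24 h. IDO1 and GAPDH read by Western blot; IDO1 levels normalized to untreated; DC50 from n = 3 independent experiments.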

Kelly [13] = assay: Downregulation of EPHX2 protein level in human Kelly cells at 1 uM incubated for 24 hrs by proteomics analysis; format: functional, cell-based
[14] = target: T1, Protein cereblon/Indoleamine 2,3-dioxygenase 1; assay: PROTAC activity at CRBN/IDO1 in human U87 cells assessed as induction of IDO1 degradation by measuring remaining activity at 0.3 uM pretreated with IFN-gamma for 24 hrs followed by compound addition and measured after 24 hrs by Western blotting analysis (reference value: 100%); format: cell-based; how it was run: as §3
[15] = target: T1, Protein cereblon/Indoleamine 2,3-dioxygenase 1; assay: PROTAC activity at CRBN/IDO1 in human U87 cells assessed as induction of IDO1 degradation by measuring remaining activity at 0.03 uM pretreated with IFN-gamma for 24 hrs followed by compound addition and measured after 24 hrs by Western blotting analysis (reference value: 100%); format: cell-based; how it was run: as §3
[16] = target: T1, Protein cereblon/Indoleamine 2,3-dioxygenase 1; assay: PROTAC activity at CRBN/IDO1 in human U87 cells assessed as induction of IDO1 degradation by measuring remaining activity at 1 uM pretreated with IFN-gamma for 24 hrs followed by compound addition and measured after 24 hrs by Western blotting analysis (reference value: 100%); format: cell-based; how it was run: as §3
U-87MG ATCC [17] = assay: Inhibition of kynurenine production in human U87 cells […] and measured after 24 hrs by Ehrlich's reagent based analysis; format: functional, cell-based; details: dose 0.001-10 µM
How it was run: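 U87 cells plated, then 24 h later given compound with 50 ng/mL IFN-γ for a total of 24 h. Supernatant kynurenine measured with Ehrlich's reagent; cells without IFN-γ as control; mean ± SEM, Tukey's test.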

Kelly [18] = assay: Downregulation of SALL4 protein level in human Kelly cells at 1 uM incubated for 24 hrs by proteomics analysis; format: functional, cell-based
[19] = target: T1, Protein cereblon/Indoleamine 2,3-dioxygenase 1; assay: as §1, with “degradation by measuring maximum efficacy” for “degradation”, “assay relative to control” for “assay”; format: cell-based; how it was run: as §2
[20] = target: T1, Protein cereblon/Indoleamine 2,3-dioxygenase 1; assay: PROTAC activity at CRBN/IDO1 in human U87 cells assessed as induction of IDO1 degradation by measuring remaining activity at 25 nM pretreated with IFN-gamma for 24 hrs followed by compound addition and measured after 24 hrs by Western blotting analysis (reference value: 100%); format: cell-based
[21] = target: T1, Protein cereblon/Indoleamine 2,3-dioxygenase 1; assay: PROTAC activity at CRBN/IDO1 in human SW1990 cells assessed as induction of IDO1 degradation at 100 nM pretreated with IFN-gamma for 24 hrs followed by compound addition and measured after 24 hrs by Western blotting analysis; format: cell-based
[22] = target: T1, Protein cereblon/Indoleamine 2,3-dioxygenase 1; assay: PROTAC activity at CRBN/IDO1 in human SK-OV-3 cells assessed as induction of IDO1 degradation at 100 nM pretreated with IFN-gamma for 24 hrs followed by compound addition and measured after 24 hrs by Western blotting analysis; format: cell-based
[23] = target: T1, Protein cereblon/Indoleamine 2,3-dioxygenase 1; assay: PROTAC activity at CRBN/IDO1 in human U87 cells assessed as induction of IDO1 degradation by measuring remaining activity at 50 nM pretreated with IFN-gamma for 24 hrs followed by compound addition and measured after 24 hrs by Western blotting analysis (reference value: 100%); format: cell-based
[24] = target: T1, Protein cereblon/Indoleamine 2,3-dioxygenase 1; assay: PROTAC activity at CRBN/IDO1 in human MDA-MB-231 cells assessed as induction of IDO1 degradation at 100 nM pretreated with IFN-gamma for 24 hrs followed by compound addition and measured after 24 hrs by Western blotting analysis; format: cell-based
[25] = target: T1, Protein cereblon/Indoleamine 2,3-dioxygenase 1; assay: PROTAC activity at CRBN/IDO1 in human U87 cells assessed as induction of IDO1 degradation by measuring remaining activity at 100 nM pretreated with IFN-gamma for 24 hrs followed by compound addition and measured after 24 hrs by Western blotting analysis (reference value: 100%); format: cell-based
[26] = target: T1, Protein cereblon/Indoleamine 2,3-dioxygenase 1; assay: PROTAC activity at CRBN/IDO1 in human KNS-42 cells assessed as induction of IDO1 degradation at 100 nM pretreated with IFN-gamma for 24 hrs followed by compound addition and measured after 24 hrs by Western blotting analysis; format: cell-based
[27] = target: T1, Protein cereblon/Indoleamine 2,3-dioxygenase 1; assay: PROTAC activity at CRBN/IDO1 in human PDX-38 cells assessed as induction of IDO1 degradation at 100 nM pretreated with IFN-gamma for 24 hrs followed by compound addition and measured after 24 hrs by Western blotting analysis; format: cell-based
[28] = target: T1, Protein cereblon/Indoleamine 2,3-dioxygenase 1; assay: PROTAC activity at CRBN/IDO1 in human PDX-6 cells assessed as induction of IDO1 degradation at 100 nM pretreated with IFN-gamma for 24 hrs followed by compound addition and measured after 24 hrs by Western blotting analysis; format: cell-based
[29] = target: T1, Protein cereblon/Indoleamine 2,3-dioxygenase 1; assay: PROTAC activity at CRBN/IDO1 in human U87 cells overexpressing GFP-fused IDO1 assessed as induction of IDO1 degradation at 100 nM pretreated with IFN-gamma for 24 hrs followed by compound addition and measured after 24 hrs by Western blotting analysis; format: cell-based
[30] = target: T1, Protein cereblon/Indoleamine 2,3-dioxygenase 1; assay: PROTAC activity at CRBN/IDO1 in human PC-3 cells assessed as induction of IDO1 degradation at 100 nM pretreated with IFN-gamma for 24 hrs followed by compound addition and measured after 24 hrs by Western blotting analysis; format: cell-based
Protein cereblon = Protein cereblon (Homo sapiens, UniProt Q96SW2); assay: Binding affinity to CRBN (unknown origin) assessed as dissociation constant by Biolayer Interferometry assay
U-87MG ATCC [31] = assay: Inhibition of kynurenine production in human U87 cells at 25 nM pretreated with IFN-gamma for 24 hrs followed by compound addition and measured after 24 hrs by Ehrlich's reagent based analysis; format: functional, cell-based

Sequence of Indoleamine 2,3-dioxygenase 1 (Homo sapiens) (P14902 whole entry, looked up): as the sequence (P14902 whole entry) above
Sequence of Protein cereblon (Q96SW2 whole entry): as the sequence (Q96SW2 whole entry) above

DC50 [1]: 20 nM
Activity [2]: 93%
T1/2 [4]: 0.883 min
Activity [5]: 47%
T1/2 [7]: 4.27 min
Activity [8]: 93%
Activity [9]: 57%
Activity [10]: 84%
Activity [11]: 88%
Emax [12]: 68%
Activity [14]: 32%
Activity [15]: 71%
Activity [16]: 37%
Emax [19]: 67%
SMILES: C[C@@H](C(=O)Nc1cccc(OC2CCN(C(=O)CN3CCC(CN4CCN(c5ccc6c(c5)C(=O)N(C5CCC(=O)NC5=O)C6=O)CC4)CC3)CC2)c1)[C@H]1CC[C@@H](c2ccnc3ccc(F)cc32)CC1 (stereo partly specified)
Activity (Kelly [3]): Active
Activity (Kelly [6]): Active
Activity (Kelly [13]): Active
inhibition (U-87MG ATCC [17]): Dose-dependent-effect
Activity (Kelly [18]): Active

SMILES: C[C@@H](C(=O)Nc1cccc(OC2CCN(C(=O)CN3CCC(N4CCN(c5ccc6c(c5)C(=O)N(C5CCC(=O)N(C)C5=O)C6=O)CC4)CC3)CC2)c1)[C@H]1CC[C@@H](c2ccnc3ccc(F)cc32)CC1 (stereo partly specified)
DC50 [1]: > 10000 nM
Activity [20]: 99%
Activity [21]: inactive
Activity [22]: inactive
Activity [23]: 125%
Activity [24]: inactive
Activity [25]: 162%
Activity [26]: inactive
Activity [27]: inactive
Activity [28]: inactive
Activity [29]: inactive
Emax [19]: < 10%
Activity [30]: inactive

SMILES: C[C@@H](C(=O)Nc1ccc(OC2CCN(C(=O)CCOCCOCCNc3cccc4c3C(=O)N(C3CCC(=O)NC3=O)C4=O)CC2)cc1)[C@H]1CC[C@@H](c2ccnc3ccc(F)cc32)CC1 (stereo partly specified)
DC50 [1]: 430 nM
Kd (Protein cereblon): 290 nM
Emax [19]: 79%

SMILES: C[C@@H](C(=O)Nc1ccc(Cl)cc1)[C@H]1CC[C@@H](c2ccnc3ccc(F)cc32)CC1
inhibition (U-87MG ATCC [31]): Active

Reference: ChEMBL document CHEMBL6153131, “Rational Design and Optimization of a Potent IDO1 Proteolysis Targeting Chimera (PROTAC)” (J Med Chem, 2025)
